Experimental findings from ChEMBL document CHEMBL1148018, “Discovery and SAR development of thienopyridones: a class of small molecule AMPK activators” (Bioorg Med Chem Lett, 2007) are described below.

Each structure is given as a SMILES string. Active and inactive are the calls of the source. The calls are words filed in the database; no cut-off is given here.

Test system in one experiment: not listed separately
The experiment is described as follows: (§1) Activation of AMPK in rat liver assessed as SAMS peptide phosphorylation. It counts as functional, tissue-based. A digest of the protocol: (§2)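 Kinase activity is read as phosphorylation of the SAMS peptide substrate. Substrate concentration is 20 in standard assays and 100 in additivity assays.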
For `C=CCc1ccc(-c2csc3[nH]c(=O)c(C#N)c(O)c23)cc1`, the EC50 turned out to be 40 µM.
On the same count and under the same terms, for `COC(=O)c1c(O)c2c(-c3ccccc3)csc2[nH]c1=O` the value was 175 µM; for `N#Cc1c(O)c2c(-c3ccc(Br)cc3)csc2[nH]c1=O`, 72 µM; for `N#Cc1c(O)c2c(-c3ccc(F)cc3)csc2[nH]c1=O`, 84 µM.
With `COC(=O)c1ccc(-c2csc3[nH]c(=O)c(C#N)c(O)c23)cc1`, the EC50 was 55 µM.
On the same count and under the same terms, for `COc1cccc(-c2c(O)c3c(-c4ccccc4)csc3[nH]c2=O)c1` the value was 180 µM; for `N#Cc1c(O)c2c(-c3ccc4c(c3)OCO4)csc2[nH]c1=O`, 20 µM.
Still for that read-out and setting: for `N#Cc1c(O)c2c(-c3ccc(Cl)cc3)csc2[nH]c1=O` the value was 81 µM; for `N#Cc1c(O)c2c(-c3ccccc3)csc2[nH]c1=O`, 38 µM; for `O=c1[nH]c2scc(-c3ccccc3)c2c(O)c1-c1cccs1`, 183 µM.
On to `N#Cc1c(O)c2c(-c3ccccc3)c(Br)sc2[nH]c1=O`, for which the EC50 came to 5.8 µM.
As for `N#Cc1c(O)c2c(-c3ccc(F)cc3)c(Br)sc2[nH]c1=O`, the EC50 is 10 µM.
With `N#Cc1c(O)c2c(-c3ccccc3)c(Cl)sc2[nH]c1=O`, the EC50 came to 3.7 µM.
Take `O=c1[nH]c2scc(-c3ccccc3)c2c(O)c1Cl`: the EC50 was determined as 88 µM.
On to `COCOc1ccc(-c2csc3[nH]c(=O)c(C#N)c(O)c23)cc1`, for which the EC50 came out at 8 µM.
On to `N#Cc1c(O)c2c(-c3ccc(O)cc3)csc2[nH]c1=O`, for which the EC50 is 20 µM.
For the molecule `N#Cc1c(O)c2c(-c3cccc(O)c3)csc2[nH]c1=O`, the concentration giving a half-maximal response (EC50) amounted to 38 µM.
Same read-out and setting: for `N#Cc1c(O)c2c(-c3ccc(O)cc3)c(Cl)sc2[nH]c1=O` the value was 2 µM.

Another experiment is filed under the species Rattus norvegicus. Described as §1. In kind it is functional, tissue-based. A digest of the protocol:
as §2
`N#Cc1c(O)c2c(-c3ccccc3)c(-c3ccccc3O)sc2[nH]c1=O`: the result was inactive.
Same read-out and setting: for `N#Cc1c(O)c2c(-c3ccccc3)c([N+](=O)[O-])sc2[nH]c1=O` the value was “inactive”.
Regarding `Cn1c(=O)c(C#N)c(N)c2c(-c3ccc(Br)cc3)csc21`, the result was inactive.
With `Cn1c(=O)c(C#N)c(O)c2c(-c3ccc(Br)cc3)c(F)sc21`, the result was inactive.
For the molecule `COc1c(C#N)c(=O)[nH]c2scc(-c3ccccc3)c12`, the outcome was inactive.
For the molecule `O=c1cc(O)c2c(-c3ccccc3)csc2[nH]1`, the outcome was inactive.
Regarding `O=c1[nH]c2scc(-c3ccccc3)c2c(O)c1-c1ccccc1`, the outcome was inactive.
Regarding `Cn1c(=O)c(C#N)c(O)c2c(-c3ccccc3)csc21`, the result was inactive.
Take `CN(C)c1c(O)c2c(-c3ccccc3)csc2[nH]c1=O`: the result was inactive.
Same read-out and setting: for `Cn1c(=O)c(C#N)c(O)c2c(-c3ccc(Cl)cc3)csc21` the value was “inactive”.

Usually EC50 stands for the concentration at which the effect is half-maximal.
